Measurements gathered from unrelated publications.
Effect on: cell growth or viability

| SMILES | cell line | test | conditions | endpoint | result |
| --- | --- | --- | --- | --- | --- |
| COc1ccc(-c2ccc(-c3ccc(C(=N)N)nc3)s2)cc1 | SNB-75 | SRB | – | GI50 | 1.55 µM |
| COc1cc(-c2cn(-c3ccccc3)nn2)cc(OC)c1OC | CCRF-CEM | – | 48 h | CC50 | 34.6 µM |
| Oc1ccc(Nc2nc(-c3ccc(Cl)cc3)cs2)cc1 | A375M | MTS | 24 h | IC50 | > 100 µM |
| COc1cc(-c2ccc(-c3ccc(C(=N)N)nc3)s2)cc(OC)c1OC | SNB-75 | SRB | – | GI50 | 1.5 µM |
| CC(C)C[C@H](NC(=O)[C@H](Cc1ccccc1)NC(=O)c1cnccn1)B(O)O | OCI-AML-5 | ATP luminescence | – | IC50 | 0.018 µM |
| COc1cccc(Oc2ccccc2NC(=O)CNC(=O)c2cccc3ccccc23)c1 | HCC 2998 | SRB | 48 h | GI50 | 1.26 µM |
| Cc1ccc(C)c(COc2cc(NC(=O)c3ccc4c(c3)OCO4)ccc2N(C)S(C)(=O)=O)c1 | HCC 2998 | SRB | 48 h | GI50 | 0.12 µM |
| COc1ccc(C2=Nn3c(NN=C4C(=O)Nc5ccc(OC)cc54)nnc3SC2)cc1 | UACC-257 | SRB | 10 µM | inhibition | 20% |
| S=C([S][Au-][P+](CCCCCC[P+]([Au-][S]C(=S)n1cccn1)(c1ccccc1)c1ccccc1)(c1ccccc1)c1ccccc1)n1cccn1 | HCC 2998 | – | – | GI50 | 0.759 µM |
| O=C1Nc2ccccc2C1=NNc1nnc2n1N=C(c1ccccc1)CS2 | SNB-75 | SRB | 10 µM | inhibition | 35% |
| COc1cc(OC)cc(-c2cn(-c3cc(=O)oc4ccc(Br)cc34)nn2)c1 | CCRF-CEM | – | 48 h | CC50 | 10.5 µM |
| Cc1cc(C)n(C(=S)[S][Au][PH](CCCCCC[PH]([Au][S]C(=S)n2nc(C)cc2C)(c2ccccc2)c2ccccc2)(c2ccccc2)c2ccccc2)n1 | HCC 2998 | – | – | GI50 | 0.252 µM |
